Bioassay records (PubChem BioAssay)
Rows were chosen to be rich in hits. Some 1.9% of all compounds tested hit in one or more screens of this group.
XiGFP reactiv = X-chromosome reactivation activator. XiGFP mouse fibroblasts, % GFP-positive cells imaging, 3 d; cells co-treated with 5-aza-dC sensitizer; scaled so ellipticine positive control = 100%. activation, % at 7.58 µM. hit rate 0.055% among 360,000;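 active means mean normalized replicate activation at least 10% and every replicate at or above 10%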;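 further: 0% = median of on-plate neutral control wells and 100% = ellipticine 6 µM median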
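System: 68-5-11 XiGFP fibroblast line | Buffer or medium: DMEM containing 5-aza-dC | Compound: Single point | Times: Compounds 3 days, fix/stain 15 min at room temperature | Benchmarks: Positive control ellipticine, 6 µM final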
ABHD5-PLIN5 inh = inhibitors of human ABHD5-perilipin-5 interaction; inhibition, % at 4 µM; hit rate 0.78% among 360,000; Split G. princeps luciferase complementation, luminescence, 4 h; Q00G26+Q8WTS1;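 active means inhibition above the mean inhibition across every tested compound plus 3 SD, cut at about 22% in these data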;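 further: 0% = DMSO only wells and the 100% control is not disclosed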
Rin1 Abl inh = human Rin1-Abl interaction inhibition; P00519+Q13671; TR-FRET Rin1/Abl binding, biochemical; inhibition, % at 7.35 µM; hit rate 0.4% among 360,000; AID 588664; in the data active means inhibition above about 5%, passing the limit was not always enough
NadD block = blocks S. aureus nicotinate mononucleotide adenylyltransferase. inhibition, % at 20 µM. hit rate 0.78% among 360,000. AID 602399. purified NadD enzyme, colorimetric absorbance read-out; in the data active means inhibition above about 26%
Rpn11 inh = Rpn11 (human) deubiquitinase inhibition; human 26S proteasome, Ub4-pepOG fluorescence polarization; 20S core pre-blocked with epoxomicin; inhibition, % at 20 µM; hit rate 0.59% among 360,000; AID 588493;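 active means inhibition at 20 µM, scaled to each plate's controls, above about 33%, limit read from the data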
ABHD5 PLIN5 conf = ABHD5-PLIN5 interaction inhibition, confirmed; hit rate 67% among 2,200; biochemical ABHD5-PLIN5 interaction, luminescence; inhibition, % at 4 µM; shares compounds with ABHD5-PLIN5 inh; AID 651612; in the data active means inhibition above about 23%;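 further: 0% = DMSO vehicle wells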
HNF4 counter = counter-screen for ABHD5-PLIN5 inhibitors: HNF4 split-luciferase | shares compounds with ABHD5-PLIN5 inh | HNF4 dimerization, luminescence, biochemical | inhibition, % at 4 µM | hit rate 77% among 2,200 | AID 651674;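 active means mean inhibition across replicate wells exceeding the computed hit threshold, cut at about 13% in these data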;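 further: light from luciferase halves that rejoin when HNF4 fusion proteins dimerize; 0% = DMSO only wells and the 100% control is not given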
Starred values were filed as active, the others as inactive; / = not tested or not shown; ! = not active in a repeat.

SMILES | XiGFP reactiv | ABHD5-PLIN5 inh | Rin1 Abl inh | NadD block | Rpn11 inh | ABHD5 PLIN5 conf | HNF4 counter
O=C(C1CCN(S(=O)(=O)c2ccc(Cl)cc2)CC1)N1CCC1 | 0 | 52* | -2 | -2 | 1 | 1 | -2
Cc1cc(-c2nnc3n2N=C(c2ccc(-c4ccccc4)cc2)CS3)n[nH]1 | / | 10 | -6 | 27 | 13 | / | /
Cc1cccc(S(=O)(=O)N2CC[C@H]3[C@@H](CO)N(C)c4ccc(-c5ccccc5F)cc4[C@H]32)c1 | 0 | / | / | / | / | / | /
COc1cccc(/C=C/C(=O)c2ccc(C)c([N+](=O)[O-])c2)c1 | 0 | 56* | 1 | -9 | -4 | 102* | 105*
CC(=O)/C=C1/C(=O)Nc2ccccc21 | 0 | 44* | 0 | -1 | 3 | 71* | 81*
Cc1cc(C)c(C(=O)/C=C/c2cccc3ccccc23)c(=O)[nH]1 | 0 | 54* | 0 | 2 | 13 | 64* | 61*
C=C1C(=O)OC2CC1C(O)CC(C)=CCCC(C)=CC(O)CC2C (stereo unspecified) | 2 | 55* | 3 | 0 | 2 | 81* | 61*
O=C(OCC(=O)N1N=C(c2ccc(Cl)cc2)CC1c1ccco1)c1cccnc1 (stereo unspecified) | 0 | 49* | -1 | 25 | 15 | 29* | 26*
O=C1Nc2ccc(Br)cc2/C1=C/C(=O)c1ccccc1 | 0 | 85* | 3 | 9 | 7 | 88* | 80*
N#CC1=C(N)Oc2cc(O)c(C=Nc3ccccc3)cc2C1c1ccccc1 (stereo unspecified) | 0 | -4 | -5 | 5 | 2 | / | /
COc1ccc2c3c(n(C)c2c1)[C@H](CO)N(C(=O)CN(C)C)CC31CN(C(=O)C2CCC2)C1 | 0 | / | / | / | / | / | /
CNCCCOc1ccc(C)cc1OC | 0 | 57* | 1 | 1 | 1 | 2 | -1
COc1cccc(C(=O)Nc2cccc(-c3nnc(-c4ccco4)o3)c2)c1 | / | 0 | -4 | -12 | 2 | / | /
COc1ccc(C2=CC(=O)N(Nc3ccccc3)C2=O)cc1 | 0 | 88* | 5 | -8 | -1 | 86* | 88*
C=C(CC[C@@H](O)C(C)(C)O)[C@H]1CC[C@]2(C)[C@@H]1CCC1[C@@]3(C)CC[C@H](O)C(C)(C)C3CC[C@]12C (stereo partly specified) | 0 | -1 | 1 | -12 | -3 | / | /
CCCCCCCCCCCCCCCCn1cc[n+](C)c1 | 0 | 32* | -3 | 16 | 97* | 7 | 11
Cc1ccc2cc(NC(=O)c3ccccc3)ccc2n1 | 0 | 1 | -1 | -4 | -1 | / | /
O=C(CSc1nnc(-c2ccco2)c(-c2ccco2)n1)c1ccccc1 | 0 | -4 | -1 | 20 | 0 | / | /
COc1cccc2sc3cc(C#Cc4ccccn4)ccc3c(=O)c12 | 0 | 13 | -6 | 12 | 13 | / | /
COc1cccc(C(=O)/C=C/c2ccc(OCC#N)c(OC)c2)c1 | 0 | 55* | -3 | -7 | 10 | 86* | 77*
CN(C)CCn1cnc2c(c1=N)C(c1ccccc1)c1ccc3ccccc3c1O2 (stereo unspecified) | 0 | 26* | -3 | -4 | -25 | 14 | 0
O=[N+]([O-])c1ccc(-c2csc(N3CCc4ccccc4C3)n2)cc1 | 0 | 8 | 1 | 6 | 4 | / | /
O=C(Cc1ccccc1)N1C[C@@H]2[C@H](c3ccccc31)[C@H](CO)N2C(=O)C1CCCCC1 | 0 | / | / | / | / | / | /
CC[C@@H]1CC=C[C@H]2[C@H]1C(=O)N(Cc1ccccc1)[C@H]2c1ccoc1 | / | 24* | 4 | 11 | 15 | 37* | 35*
OC[C@H]1[C@H](c2ccc(-c3ccccc3F)cc2)[C@H]2CN(Cc3ccncc3)CCCCN21 | 0 | / | / | / | / | / | /
Cn1c(Cl)cnc1C1CC(=O)c2cc(Cl)ccc2O1 (stereo unspecified) | / | 32* | -2 | -4 | 0 | 20 | 49*
